The record followed here is PubChem BioAssay.

As usually defined, the inhibition is the drop in the measured response relative to a control, in per cent.

Active and inactive are the calls of the source.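 The calls were made as follows, unless noted: active = visually confirmed hit in the image check and inhibition above 20%; inconclusive = visually confirmed hit but inhibition not above 20%; inactive = no visual hit in the image check.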

Assay [1] is described as follows: inhibitors of TNFa-induced NFkB p65 translocation, primary screen, imaging, HUVEC, MLSMR starter and 10KST1 sets (AID 438;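 active = inhibition above 20% together with a positive visual image hit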;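 also: compound added about 3h40 before a 20 min TNFalpha stimulation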;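 as to inhibition: signal is the nuclear over cytoplasmic p65 intensity ratio per well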). The note with it: HUVEC TNFa-induced p65 nuclear translocation; cell count: measured here: nuclei count (cytotoxicity indicator), at 2.08 µM; inhibition: at 2 µM, stronger effect = higher value, 0% TNFa-plus-vehicle, 100% no-TNFa wells.
Assay [2] is described as follows: inhibitors of mutant huntingtin aggregation, primary screen, imaging, exon1htt(103Q)mCFP cells, high-content imaging (AID 483;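 active = visual image review flags a hit and inhibition of aggregation exceeds 20%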;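 also: compound exposure lasted 3 days before fixation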;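 as to nuclei count: percent of the per-plate median nuclei count of sample wells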). Conditions: exon1htt(103Q)mCFP cell line, aggregate imaging, at 2 µM; inhibition of aggregation: stronger effect = higher value; nuclei count: measured here: cell count, toxicity.
The nature of assay [3]: inhibitors of E-selectin induction by TNFa, primary screen, imaging, HUVEC, immunofluorescence, MLSMR starter and 10KST1 sets (AID 487).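 As to inhibition: signal is fraction of cell area covered by stained E-selectin grains.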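 As to nuclei count: 100% = median nuclei count of all wells on the same plate.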 The note with it: HUVEC TNFalpha-induced E-selectin immunofluorescence imaging, at 2 µM; inhibition: stronger effect = higher value; nuclei count: measured here: cell number, toxicity.
Assay [4] concerns the target Voltage-gated potassium channel subunit beta-2 (Rattus norvegicus) (UniProt P62483). Nature of the assay: KvBeta enzyme negative modulators, primary screen, biochemical, NADPH fluorescence (AID 622;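 active = fluorescence slope higher than the sample average by over 3 SD, cut at about -0.22 in these data, passing the limit was not always enough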;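 also: slope of raw intensity against log time taken from 70 to 1610 s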). Conditions: recombinant KvBeta, 4-cyanobenzaldehyde reduction, at 10 µM, stronger effect = higher value.
Assay [5] has the same target. Nature of the assay: KvBeta positive modulators, primary screen, biochemical, NADPH fluorescence (AID 623;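 active = NADPH fluorescence slope more negative than the mean of all samples by about 3 SD, 99.7% confidence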;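 also: fluorescence intensity change per second fitted from 20 to 320 s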). The note with it: Recombinant KvBeta, NADPH fluorescence decrease slope, 10 min; at 10 µM; stronger effect = lower value.
Assay [6] deals with Alpha-2C adrenergic receptor (Homo sapiens) (UniProt P18825). Nature of the assay: modulators of alpha2C/GIRK thallium flux, primary screen, cell-based, HEK293 alpha2C/GIRK1/2 (AID 624;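 active = fluorescence slope after compound addition differing from the mean of all screened samples at 99.7% confidence, in either direction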;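 also: slope of fluorescence ratio to pre-addition baseline per second over 15 to 24 s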). The note with it: thallium flux BTC fluorescence, at 10 µM, actives lie on both sides.
Sequence of Alpha-2C adrenergic receptor (Homo sapiens) (P18825 whole entry, looked up): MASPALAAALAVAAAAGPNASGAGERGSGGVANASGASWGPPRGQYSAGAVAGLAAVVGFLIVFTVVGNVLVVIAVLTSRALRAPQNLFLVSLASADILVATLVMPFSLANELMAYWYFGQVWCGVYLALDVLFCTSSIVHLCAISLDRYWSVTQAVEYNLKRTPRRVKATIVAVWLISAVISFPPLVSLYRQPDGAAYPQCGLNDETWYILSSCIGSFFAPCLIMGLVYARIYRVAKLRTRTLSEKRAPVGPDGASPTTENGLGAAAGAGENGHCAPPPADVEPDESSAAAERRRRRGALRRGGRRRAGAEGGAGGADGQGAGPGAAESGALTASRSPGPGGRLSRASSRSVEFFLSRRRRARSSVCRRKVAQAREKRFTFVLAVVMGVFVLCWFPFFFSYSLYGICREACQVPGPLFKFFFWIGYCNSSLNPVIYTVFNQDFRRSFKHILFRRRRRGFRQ
The nature of assay [7]: inhibitors of larval lipid processing in zebrafish, primary screen, whole organism, PED6 fluorescence, gall bladder and intestine (AID 686;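 active = a full or partial loss of lipid-probe fluorescence in the fish gall bladder, intestine or both, judged by eye; inactive = no fluorescence loss, or compound toxic to the fish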;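 also: larvae 5 to 7 days old with five fish per well; signal comes from phospholipase A2 cleavage of quenched PED6 carried via bile; overnight exposure to compound and PED6 before scoring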). Conditions: Zebrafish larvae PED6 lipid processing, fluorescence scoring; screened at 20 µM (by protocol). The essentials:
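system = live zebrafish larvae aged 5-7 days, whole organism | probe or stimulus = ingested quenched lipid PED6 at 100 nM | doses = 20 µM single dose | timing = overnight exposure | detection = fluorescence microscopy with visual scoring of gall bladder and intestine | read-out = visual per-well fluorescence inhibition score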

Assay [8] can be described thus: inhibitors of Sendai virus-induced IRF3 signaling, primary screen, TLR/RLR signaling modifier project, cell-based, Sendai virus stimulus, luciferase, 10K MLSCN set (AID 602276;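 active = inhibition at or above 50% at 10 µM; inactive = inhibition below 50%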;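 also: firefly luciferase from ISG56 promoter only with Renilla not read in this screen; 0% = Sendai virus plus DMSO and 100% = medium plus DMSO without virus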). Conditions: HEK293 RL24 IRF3 luciferase reporter, at 10 µM, stronger effect = higher value.
Assay [9] in a line: inhibitors of poly I:C-induced TLR3 signaling, primary screen, cell-based, poly I:C stimulus, luciferase, 10K MLSCN set (AID 602277;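 active = inhibition of the reporter signal at or above 50%; inactive = inhibition below 50%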). Conditions: HEK293-TLR3 RL24 IRF3 luciferase reporter, at 10 µM, stronger effect = higher value. A general note: Reporter assays use an easily measured gene product as a stand-in for the process of interest.

Sequence of Voltage-gated potassium channel subunit beta-2 (Rattus norvegicus) (P62483 whole entry, looked up): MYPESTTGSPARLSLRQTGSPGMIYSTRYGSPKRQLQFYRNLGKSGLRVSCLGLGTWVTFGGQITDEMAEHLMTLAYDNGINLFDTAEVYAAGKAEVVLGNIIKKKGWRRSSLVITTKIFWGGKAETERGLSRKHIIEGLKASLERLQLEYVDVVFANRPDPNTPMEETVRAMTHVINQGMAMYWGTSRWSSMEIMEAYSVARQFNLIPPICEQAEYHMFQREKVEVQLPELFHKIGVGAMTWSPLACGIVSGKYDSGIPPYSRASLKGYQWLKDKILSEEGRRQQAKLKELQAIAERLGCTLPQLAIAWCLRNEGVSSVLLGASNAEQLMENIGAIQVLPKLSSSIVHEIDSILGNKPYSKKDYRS

As to `Cc1nnc(SCC(=O)NCc2ccc3c(c2)OCO3)s1`, the cell count in assay [1] is 418. The inhibition was 3.1% (inactive) in assay [1], -57% (inactive) in assay [3], 5.5% (inactive) in [8] and 11.6% (inactive) in [9]. For the same compound, in assay [2], the inhibition of aggregation is -12% (inactive). The nuclei count is 101% in [2] and 106% in assay [3]. For the same compound, the fluorescence slope in assay [4] is -0.468 (inactive). Further, in assay [5], the NADPH fluorescence slope was -4.3e-05 (inactive). Moreover, the slope in [6] is 0.00565 (inactive). Besides, the result in [7] was inactive.
For the compound `CC(=O)NCCc1ccc(S(=O)(=O)NCc2ccc3c(c2)OCO3)cc1`, the cell count in [1] worked out at 587. Moreover, the inhibition in assay [1] is -12.3% (inactive); in assay [3] it was 35.7% (inactive); in [8] it was 4.45% (inactive); in assay [9] it was 2.38% (inactive). Moreover, in assay [2], the inhibition of aggregation was -24.8% (inactive). In addition, the nuclei count in [2] came to 89.5%; in assay [3], 82.1%. For the same compound, the fluorescence slope in assay [4] was -0.356 (inactive). The NADPH fluorescence slope in [5] is -4.4e-05 (inactive). Besides, in assay [6], the slope is 0.00549 (inactive). Further, the outcome in assay [7] was inactive.
`c1ccc(OCCCn2nnc(-c3ccncc3)n2)cc1`: in [1], the cell count was found to be 604. Moreover, the inhibition in [1] was -9.9% (inactive); in [3] it was -57.3% (inactive); in assay [8], 13.2% (inactive); in assay [9], -7.55% (inactive). Besides, the inhibition of aggregation in [2] is 2.3% (inactive). Further, the nuclei count in assay [2] amounted to 91.9%; in assay [3], 114%. The fluorescence slope in assay [4] was -0.454 (inactive). Besides, the NADPH fluorescence slope in assay [5] was -2.7e-05 (inactive). In assay [6], the slope is 0.00445 (inactive). The compound was classed as inactive in [7].
For `CCOC(=O)N1CCN(C(=O)CN(Cc2ccccc2)S(=O)(=O)c2ccc(OC)c(C)c2)CC1`, the cell count in [1] was 320. Besides, the inhibition is -2.3% (inactive) in assay [1], -6.6% (inactive) in assay [3], -4.93% (inactive) in assay [8] and 1.48% (inactive) in [9]. In addition, the inhibition of aggregation in assay [2] is 1.8% (inactive). Further, the figures for the nuclei count in assay [2] and in assay [3] were 106% and 70.5%, respectively. Also, the fluorescence slope in [4] is -0.38 (inactive). Also, the NADPH fluorescence slope in [5] is 1e-05 (inactive). The slope in [6] is 0.00442 (inactive). The outcome in assay [7] was inactive.
Take `Cc1cccc(C)c1-n1nnnc1SCSc1nnnn1-c1c(C)cccc1C`: the cell count in assay [1] was determined as 409. Besides, the inhibition in assay [1] was 7.5% (inactive); in assay [3], -231% (inactive); in assay [8] it was 4.69% (inactive); in [9], 15% (inactive). Also, in [2], the inhibition of aggregation was -3.2% (inactive). For the same compound, the nuclei count in [2] was 101%; in [3] it was 116%. Moreover, the fluorescence slope in assay [4] was -0.445 (inactive). Also, the NADPH fluorescence slope in [5] was -2.4e-07 (inactive). For the same compound, the slope in assay [6] was 0.00806 (inactive). For the same compound, the outcome in [7] was inactive.
As for `O=C1NC(=O)C(CC(=O)N(c2ccccc2)C2(C(=O)NC3CCCC3)CCCCC2)N1` (stereo not given), the cell count in assay [1] was 384. Besides, the inhibition was -1.1% (inactive) in [1], -24.5% (inactive) in assay [3], 14.9% (inactive) in assay [8] and 11.4% (inactive) in assay [9]. Further, the inhibition of aggregation in assay [2] was 25.6% (inactive). In addition, the nuclei count in [2] was 83.3%; in assay [3], 108%. In addition, the fluorescence slope in [4] was -0.391 (inactive). The NADPH fluorescence slope in assay [5] is -1.3e-05 (inactive). The slope in [6] is 0.00517 (inactive). The call in assay [7] was inactive.
Turning to `CCOC(=O)N1CCN(C(=O)CN(C2CCCCC2)S(=O)(=O)c2ccc(F)cc2)CC1`, in assay [1], the cell count is 645. In addition, the inhibition in assay [1] was -10.7% (inactive); in assay [3], -51.6% (inactive); in assay [8], 21.5% (inactive); in assay [9] it was 81.8% (active). Further, the inhibition of aggregation in assay [2] was 18.3% (inactive). The nuclei count came to 81.3% in [2] and 108% in assay [3]. The fluorescence slope in [4] was -0.355 (inactive). For the same compound, the NADPH fluorescence slope in [5] was -7.3e-05 (inactive). The slope in assay [6] was 0.00492 (inactive). The call in assay [7] was inactive.
`O=C(NCCCN1CCN(c2cccc(Cl)c2)CC1)c1ccc(N2CCCC2=O)cc1`: in [1], the cell count is 763. Besides, the inhibition in assay [1] is -10% (inactive); in assay [3], 46.9% (inactive); in [8], 10.3% (inactive); in assay [9], 0.162% (inactive). The inhibition of aggregation in [2] was 11.5% (inactive). For the same compound, the results for the nuclei count in assay [2] and in assay [3] were 97.9% and 105%, respectively. Moreover, in assay [4], the fluorescence slope was -0.479 (inactive). Moreover, the NADPH fluorescence slope in assay [5] was -5.9e-05 (inactive). Moreover, in assay [6], the slope was 0.00509 (inactive). In addition, the outcome in [7] was inactive.
`COC(=O)Nc1ccc(S(=O)(=O)N2CCCCCC2)cc1`: the cell count in assay [1] came to 336. Also, the inhibition is -2.5% (inactive) in assay [1], -61.6% (inactive) in [3], 17.1% (inactive) in [8] and 19.7% (inactive) in assay [9]. Besides, the inhibition of aggregation in [2] is 1.8% (inactive). For the same compound, the nuclei count in assay [2] was determined as 100%; in assay [3], 127%. In addition, the fluorescence slope in assay [4] is -0.354 (inactive). The NADPH fluorescence slope in assay [5] is 1.2e-05 (inactive). Moreover, the slope in assay [6] was 0.0065 (inactive). Further, the compound was classed as inactive in assay [7].
In the case of `COCCN1C=C(C(=O)OC)C(c2cc3c(cc2Br)OCO3)C(C(=O)OC)=C1`, in assay [1], the cell count stood at 629. Moreover, the inhibition is -7.8% (inactive) in assay [1], 48.4% (inactive) in assay [3], 13.3% (inactive) in assay [8] and 20.6% (inactive) in [9]. The inhibition of aggregation in assay [2] is 1.1% (inactive). Further, the values for the nuclei count in assay [2] and in assay [3] were 112% and 46.8%, respectively. Moreover, the fluorescence slope in [4] was -0.377 (inactive). Besides, in assay [5], the NADPH fluorescence slope was -6e-05 (inactive). Further, the slope in assay [6] is 0.00391 (inactive). Besides, the compound was called inactive in assay [7].
